Assay outcomes: PubChem BioAssay, several laboratories
EBI2 antag – blocks human EBI2 receptor beta-arrestin signaling; inhibition, % at 5 µM; EBI2 beta-arrestin recruitment, luminescence, 7a,25-OHC stimulated; hit rate 0.81% among 360,000; P32249; AID 651636; in the data active = inhibition above about 38%;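 also: enzyme fragment complementation signal reports receptor beta-arrestin coupling in cells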
m5-HT2A agonist – activates the mouse 5-HT2A serotonin receptor; P35363; activation, % at 7.6 µM; CHO-K1 mHTR2A beta-arrestin complementation, luminescence; percent of 30 µM serotonin response; hit rate 0.66% among 360,000;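 active = activation above a run cutoff, the mean activation of all tested compounds plus 3 SD, cut at about 14% in these data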
Target sequence (P35363 whole entry, looked up): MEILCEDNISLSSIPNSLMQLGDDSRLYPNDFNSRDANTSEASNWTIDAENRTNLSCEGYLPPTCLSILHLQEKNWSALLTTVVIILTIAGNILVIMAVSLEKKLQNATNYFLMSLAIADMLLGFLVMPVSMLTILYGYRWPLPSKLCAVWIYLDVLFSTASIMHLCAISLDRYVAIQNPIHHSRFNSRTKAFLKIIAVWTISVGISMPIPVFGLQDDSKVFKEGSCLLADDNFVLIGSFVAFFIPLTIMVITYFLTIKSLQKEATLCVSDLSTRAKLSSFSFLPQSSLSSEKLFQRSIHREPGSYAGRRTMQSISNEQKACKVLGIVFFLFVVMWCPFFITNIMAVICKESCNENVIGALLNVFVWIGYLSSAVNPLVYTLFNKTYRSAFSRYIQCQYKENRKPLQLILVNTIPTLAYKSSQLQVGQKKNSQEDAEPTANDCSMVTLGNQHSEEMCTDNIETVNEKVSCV
MC4R antag cAMP – blocks human MC4R cAMP signaling. AID 540295. hit rate 0.48% among 360,000. MC4R-expressing cells, MTII-stimulated cAMP, LANCE TR-FRET. P32245. inhibition, % at 6.5 µM;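 active = inhibition above its plate's cutoff, the mean of tested wells on that plate plus 3 SD, cut at about 29% in these data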
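material = U2OS cells stably expressing human melanocortin 4 receptor (MC4R) | also added = Melanotan II challenge | dosing = single nominal compound dose of 6.5 µM | detection = TR-FRET with Eu-cAMP and labeled anti-cAMP, 671 nm | replication = singlicate | timing = compound 30 min, challenge 1 h, detection 1 h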
MC4R ag barr – agonists of human melanocortin 4 receptor (MC4R) beta-arrestin; U2OS MC4R beta-arrestin complementation, luminescence; percent of melanotan II response, DMSO zero; activation, % at 8.9 µM; hit rate 0.98% among 360,000; AID 540308;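 active = activation above a per-plate cutoff, the mean activation of sample wells on that plate plus 3 SD, cut at about 8% in these data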
MC4R barr ag – human MC4R beta-arrestin agonism confirmation; shares compounds with MC4R ag barr; U2OS MC4R beta-arrestin recruitment, luminescence; scaled DMSO 0%, Melanotan II 100%; activation, % at 8.9 µM; hit rate 31% among 2,400;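 active = mean activation across replicates above the hit cutoff set in the earlier primary screen, cut at about 8% in these data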
MOR DOR agonist – OPRM1-OPRD1 heterodimer agonism counter-screen; shares compounds with MC4R ag barr; U2OS PathHunter beta-arrestin, beta-gal luminescence; percent of deltorphin B response, DMSO zero; activation, % at 9.2 µM; hit rate 5.8% among 2,400; AID 602194;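 active = mean activation across replicates exceeds the hit threshold derived in the earlier primary screen, cut at about 18% in these data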
Large screens that a line does not name were inactive (follow-up assays come after a bar, where shown). This is a sample that favours compounds with a hit; in the whole collection about 2.8% have one here.

COc1cc(OC)cc(C(=O)OCC(=O)NC(c2ccccc2)c2ccccc2)c1	MC4R ag barr 13 | MC4R barr ag inactive | MOR DOR agonist inactive
COc1ccc(S(=O)(=O)N2CCCCC2)cc1NC(=O)Cn1cnc2c1c(=O)n(C)c(=O)n2C	none
CCOC(=O)c1c(C)[nH]c(C(=O)COc2ccc3ccc(=O)oc3c2)c1C	none
Cn1nc(-c2ccc(Cl)cc2)c2cc(C(=O)N3CCN(c4ccccc4)CC3)sc21	none
O=C(Nc1ccc(-c2nc3ccccc3[nH]2)cc1)c1ccccc1NS(=O)(=O)c1ccc(F)cc1	MC4R ag barr 15 | MC4R barr ag inactive | MOR DOR agonist inactive
CCOC(=O)CSc1nc2cc(OCC)ccc2cc1C#N	MC4R ag barr 31 | MC4R barr ag inactive | MOR DOR agonist inactive
COC(=O)c1c(C)[nH]c(C(=O)OCc2ccc(F)cc2)c1C	MC4R ag barr 12 | MC4R barr ag inactive | MOR DOR agonist inactive
OC[C@@H]1CN(Cc2ccncc2)C[C@H](n2cnc3c(N4CCCC4)ncnc32)O1	none
CC1(C(=O)Nc2ccc3c(c2)OCO3)CCN1C(=O)CC1CC1 (stereo not given)	none
CCCCCCOc1ccc(N2C(=O)CC(S/C(N)=N/N=C(\C)c3cccs3)C2=O)cc1 (stereo not given)	MC4R ag barr 21 | MC4R barr ag 15 | MOR DOR agonist inactive
Cc1ccc(C(=O)N/N=C\c2ccc(-c3ccc(Cl)c(Cl)c3)o2)cn1	MC4R ag barr 11.2 | MC4R barr ag 8.4 | MOR DOR agonist inactive
C#CCCc1ccccc1/C=[N+](/C)[O-]	none
Cc1cc(/C=C2\NC(=O)NC2=O)c(C)n1-c1ccc(N2CCOCC2)cc1	none
Cc1ccc(C(=O)c2c[nH]c(C(=O)NCc3cccnc3)c2)cc1	none
Clc1ccc(-n2ncc3c(NCc4ccc5c(c4)OCO5)ncnc32)cc1	MC4R ag barr 10.2 | MC4R barr ag inactive | MOR DOR agonist inactive
O=C1N/C(=C/c2cccn2-c2ccc(F)cc2)C(=O)N1Cc1ccccc1	MC4R ag barr 10 | MC4R barr ag inactive | MOR DOR agonist inactive
Fc1cc(Br)ccc1Nc1nc2ccccc2n2nnnc12	MC4R ag barr 14 | MC4R barr ag 9.6 | MOR DOR agonist inactive
CCc1c(C)[nH]c(C(=O)OCc2ccccc2)c1C	MC4R ag barr 10 | MC4R barr ag inactive | MOR DOR agonist inactive
COc1ccc(CN2C(=O)C(CC(C)C)Nc3ncnc(N4CCN(c5ccccn5)CC4)c32)cc1 (stereo not given)	none
COC(=O)c1c(C)[nH]c(C(=O)CSc2ccc(Cl)cc2)c1C	MC4R ag barr 29 | MC4R barr ag 11 | MOR DOR agonist inactive
COc1cccc(-c2cc3nc(NCc4ccccc4F)n(C)c(=O)c3s2)c1	none
Cc1cc(C)cc(OCCNC(=O)c2cc(S(=O)(=O)N3CCOCC3)ccc2F)c1	none
CC(=O)N1CCN(S(=O)(=O)c2cccc(C(=O)OCC(=O)NCc3ccccc3Cl)c2)CC1	none
Cn1cccc1Cc1nnc(SCC(=O)NCCc2ccccc2)n1C	none
O=C1Nc2ccccc2N=C(c2ccccc2)C1N(C(=O)c1ccnc2ccccc12)c1ccccc1 (stereo not given)	none (no result: MC4R antag cAMP, MC4R ag barr)
Clc1ccc(CNCc2cccs2)c(Cl)c1	MC4R ag barr 11 | MC4R barr ag inactive | MOR DOR agonist inactive
Cc1ccccc1OCC(=O)N=Nc1c(O)n(C)c2ccccc12	MC4R ag barr 18 | MC4R barr ag inactive | MOR DOR agonist inactive
CCCN(CC(=O)Nc1ccc(F)c(F)c1F)C(=O)C1=COCCO1	none
CCn1c2ccccc2c2cc(NC(=O)COC(=O)c3ccccc3F)ccc21	MC4R ag barr 9.8 | MC4R barr ag inactive | MOR DOR agonist inactive
Cc1cccc(NC(=S)N/N=C/c2ccc(Cl)c([N+](=O)[O-])c2)c1	MC4R ag barr 22 | MC4R barr ag inactive | MOR DOR agonist inactive
COc1ccccc1C(CNC(=O)c1cccc(NS(=O)(=O)c2ccc(C)c(F)c2)c1)N1CCCC1 (stereo not given)	none
